From ChEMBL document CHEMBL1148008, “Antimicrobial and cytotoxic activity of agelasine and agelasimine analogs” (Bioorg Med Chem, 2007)
In brackets after ≈: the same amount, converted by molar mass.

Tests used:
[1] = Cytotoxicity against RPMI 8226/s cells; assay type: functional, cell-based; details: Homo sapiens, RPMI8226/S
Method in brief: (§1)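 Fluorometric microculture cytotoxicity assay (FMCA) read-out; IC50 values reported.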

[2] = Cytotoxicity against CEM/s cells; assay type: functional, cell-based; details: Homo sapiens; method in brief: as §1
Escherichia coli = assay: Antibacterial activity against Escherichia coli ATCC 25922 after 20 hrs by broth microdilution method; assay type: functional; details: ATCC 25922, 20 h
Method in brief: (§2)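 Strains grown 24 h at 35 °C on tryptone-soya agar. Colonies suspended in saline to 0.5 McFarland, then diluted 1:10 in Mueller-Hinton broth (~10⁷ CFU/mL). Inoculum added to twofold dilutions in broth (final 0.125–32 µg/mL) in triplicate. Incubated aerobically at 35 °C for 20 h. MIC is the lowest concentration giving complete growth inhibition. Repeated at least once; gentamycin/streptomycin served as QC.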

Bacteroides fragilis = assay: Antibacterial activity against Bacteroides fragilis after 20 hrs by broth microdilution method; assay type: functional
Staphylococcus aureus = assay: Antibacterial activity against Staphylococcus aureus ATCC 25923 after 20 hrs by broth microdilution method; assay type: functional; method in brief: as §2
U-937/GTB = assay: Cytotoxicity against U937 GTB cells; assay type: functional, cell-based; details: Homo sapiens; method in brief: as §1
[3] = test system: Bacteroides thetaiotaomicron; assay: Antibacterial activity against Bacteroides thetaiotaomicron after 20 hrs by broth microdilution method; assay type: functional
[4] = test system: Mycobacterium tuberculosis; assay: Antimicrobial activity against Mycobacterium tuberculosis at 6.25 ug/mL after 20 hrs by broth microdilution method; assay type: functional
ACHN = assay: Cytotoxicity against ACHN cells; assay type: functional, cell-based; details: Homo sapiens; method in brief: as §1
[5] = test system: Mycobacterium tuberculosis; assay: Antimicrobial activity against Mycobacterium tuberculosis after 20 hrs by broth microdilution method; assay type: functional
Pichia kudriavzevii = assay: Antifungal activity against Candida krusei ATCC 6258; assay type: functional

Molecule	IC50 [1] [µM]	IC50 [2] [µM]	MIC (Escherichia coli) [µg/mL]	MIC (Bacteroides fragilis) [µg/mL]	MIC (Staphylococcus aureus; ATCC 25923, 20 h) [µg/mL]	IC50 (U-937/GTB) [µM]	MIC [3] [µg/mL]	inhibition at 6.25 µg/mL [4] [%]	IC50 (ACHN) [µM]	MIC [5] [µg/mL]	MIC (Pichia kudriavzevii) [µg/mL]	MIC (Staphylococcus aureus) [µg/mL]
Cn1c[n+](Cc2ccccc2)c2c(N)ncnc21.[Cl-]	> 80	> 80	> 32	> 32	> 32	> 80	> 32	0	> 80	–	–	–
CO/N=c1\[nH]cnc2c1[n+](C/C=C(\C)CCCC(C)CCCC(C)CCCC(C)C)cn2C (centres undefined)	3.75	7.92	> 32	–	> 32	5.4	–	56	16.9	–	–	–
CC(=O)O[C@H]1C(=O)[C@@]2(C)[C@H]([C@H](OC(=O)c3ccccc3)[C@]3(O)C[C@H](OC(=O)[C@H](O)[C@@H](NC(=O)c4ccccc4)c4ccccc4)C(C)=C1C3(C)C)[C@]1(OC(C)=O)CO[C@@H]1C[C@@H]2O [PACLITAXEL]	0.007	0.007	–	–	–	0.0059	–	–	31.5	–	–	–
CC(C)=CCC/C(C)=C/CC/C(C)=C/CC/C(C)=C/C[n+]1cnc2c(ncn2C)c1N.[Br-]	18.6	20.8	> 32	–	8	39.4	–	72	> 80	–	–	–
Cn1c[n+](Cc2ccccc2)c2/c(=N/OC(C)(C)C)[nH]cnc21	–	–	–	–	–	–	–	53	–	–	–	–
CO/N=c1\[nH]cnc2c1[n+](C/C=C(\C)CC/C=C(\C)CC/C=C(\C)CCC=C(C)C)cn2C(c1ccccc1)c1ccccc1	2.6	3.54	> 32	–	8	1.97	–	99	4.75	3.13	–	–
C/C(=C\C[n+]1cn(C)c2nc[nH]/c(=N\OCc3ccccc3)c21)CCCC(C)CCCC(C)CCCC(C)C (centres undefined)	7.07	6.3	> 32	–	> 32	10.8	–	72	20.5	–	–	–
COc1cccc2c1C(=O)c1c(O)c3c(c(O)c1C2=O)C[C@@](O)(C(=O)CO)C[C@@H]3O[C@H]1C[C@H](N)[C@H](O)[C@H](C)O1 [DOXORUBICIN]	0.13	0.18	–	–	–	0.11	–	–	14.2	–	–	–
CO/N=c1\[nH]cnc2c1[n+](Cc1ccccc1)cn2C	> 80	> 80	> 32	–	> 32	> 80	–	4	> 80	–	–	–
CC(C)=CCC/C(C)=C/CC/C(C)=C/CC/C(C)=C/Cn1cnc2nc[nH]/c(=N\OCc3ccccc3)c21	10.9	20.4	> 32	–	> 32	11.2	–	40	27.4	–	–	–
CC(C)=CCC/C(C)=C/CC/C(C)=C/CC/C(C)=C/C[n+]1cn(C)c2ncnc(N)c21	2.79	3.06	> 32	–	32	3.17	–	–	20.3	–	> 16	–
CO/N=c1\[nH]cnc2c1[n+](C/C=C(\C)CCC=C(C)C)cn2C	18.4	27.4	> 32	–	> 32	17.5	–	–	> 80	–	–	–
CC(C)=CCC/C(C)=C/CC/C(C)=C/CC/C(C)=C/Cn1cnc2c1c(=N)ncn2C	6.78	7.77	8 (≈ 19 µM)	–	4 (≈ 9.49 µM)	6.4	–	84	12.3	–	2 (≈ 4.74 µM)	–
CC(C)=CCC/C(C)=C/CC/C(C)=C/CC/C(C)=C/Cn1cnc2c1C(=N)NCN2C	18.2	21.7	16 (≈ 37.8 µM)	–	8 (≈ 18.9 µM)	> 80	–	99	> 80	–	–	–
CO[C@H]1/C=C/O[C@@]2(C)Oc3c(C)c(O)c4c(O)c(c(/C=N/N5CCN(C)CC5)c(O)c4c3C2=O)NC(=O)/C(C)=C\C=C\[C@H](C)[C@H](O)[C@@H](C)[C@@H](O)[C@@H](C)[C@H](OC(C)=O)[C@@H]1C [RIFAMPIN]	–	–	–	–	–	–	–	–	–	0.25 (≈ 0.304 µM)	–	–
CC(C)=CCC/C(C)=C/CC/C(C)=C/CC/C(C)=C/Cn1cnc2ncnc(Cl)c21	5.2	6.79	> 32	–	> 32	5.07	–	33	6.75	–	–	–
C=CC[n+]1cn(C)c2nc[nH]/c(=N\OC)c21	> 80	> 80	> 32	–	> 32	> 80	–	–	> 80	–	–	–
Cn1c[n+](Cc2ccccc2)c2/c(=N/OCc3ccccc3)[nH]cnc21	–	–	–	–	–	–	–	0	–	–	–	–
CO/N=c1\[nH]cnc2c1[n+](C/C=C(\C)CC/C=C(\C)CCC1CCCCC1)cn2C	–	–	16	–	6	–	–	–	–	–	–	–
CO/N=c1\[nH]cnc2ncn(C/C=C(\C)CC/C=C(\C)CC/C=C(\C)CCC=C(C)C)c12	3	5.69	> 32	–	> 32	3.31	–	74	18.1	–	–	–

Molecule	IC50 [1] [µM]	IC50 [2] [µM]	MIC (Escherichia coli) [µg/mL]	MIC (Bacteroides fragilis) [µg/mL]	MIC (Staphylococcus aureus; ATCC 25923, 20 h) [µg/mL]	IC50 (U-937/GTB) [µM]	MIC [3] [µg/mL]	inhibition at 6.25 µg/mL [4] [%]	IC50 (ACHN) [µM]	MIC [5] [µg/mL]	MIC (Pichia kudriavzevii) [µg/mL]	MIC (Staphylococcus aureus) [µg/mL]
CC(C)=CCC/C(C)=C/CC/C(C)=C/C[n+]1cn(C)c2ncnc(N)c21.[Cl-]	> 80	> 80	> 32	–	> 32	> 80	–	13	> 80	–	–	–
CC(C)=CCC/C(C)=C/CC/C(C)=C/CC/C(C)=C/C[n+]1cn(C(c2ccccc2)c2ccccc2)c2nc[nH]/c(=N\OCc3ccccc3)c21	59	9.11	> 32	–	8	4.24	–	78	17.2	–	–	–
CC(C)=CCC/C(C)=C/CC/C(C)=C/CC/C(C)=C/C[n+]1cn(CCC#N)c2nc[nH]/c(=N\OCc3ccccc3)c21	9.46	19.1	> 32	–	> 32	24.2	–	86	38.9	–	–	–
CO/N=c1\[nH]cnc2c1[n+](C/C=C(\C)CC/C=C(\C)CC/C=C(\C)CCC=C(C)C)cn2CCC#N	3.96	5.36	> 32	–	4	3.33	–	100	11.4	> 6.25	–	–
C=CCn1c[n+](C/C=C(\C)CC/C=C(\C)CC/C=C(\C)CCC=C(C)C)c2/c(=N/OC)[nH]cnc21	1.25	2.94	> 32	–	> 32	1.39	–	100	4.61	3.13	–	–
C/N=c1\ncn(C)c2ncn(C/C=C(\C)CC/C=C(\C)CC/C=C(\C)CCC=C(C)C)c12	> 80	> 80	16 (≈ 36.7 µM)	–	3 (≈ 6.89 µM)	> 80	–	94	> 80	3.13 (≈ 7.18 µM)	–	–
CC(C)=CCC/C(C)=C/CC/C(C)=C/CC/C(C)=C/Cn1cnc2ncnc(N)c21	2.78	2.88	> 32	–	> 32	3.6	–	99	7.24	1.56 (≈ 3.83 µM)	> 16	–
Cc1ncc([N+](=O)[O-])n1CCO [METRONIDAZOLE]	–	–	–	0.5 (≈ 2.92 µM)	–	–	1 (≈ 5.84 µM)	–	–	–	–	–
CO/N=c1\[nH]cnc2c1[n+](C/C=C(\C)CC/C=C(\C)CC/C=C(\C)CCC=C(C)C)cn2Cc1ccccc1	1.04	2.24	> 32	–	> 32	1.07	–	99	3.4	1.56	–	–
GENTAMICIN	–	–	–	–	–	–	–	–	–	–	–	0.1
CC(C)=CCC/C(C)=C/CC/C(C)=C/CC/C(C)=C/C[n+]1cn(C)c2nc[nH]/c(=N\OC(C)(C)C)c21	2.09	3.86	> 32	–	24	4.87	–	100	8.4	3.13	2	–
Cn1c[n+](Cc2ccccc2)c2ccccc21	–	–	–	–	–	–	–	19	–	–	–	–
C/C(=C\C[n+]1cn(C)c2ncnc(N)c21)CCCC(C)CCCC(C)CCCC(C)C (centres undefined)	2.41	5.82	> 32	–	4	3.18	–	99	11.3	6.25	–	–
CC(C)=CCC/C(C)=C/CC/C(C)=C/CC/C(C)=C/Cn1cnc2c1C(=N)N(C)CN2C	2.51	3.15	> 32	–	16 (≈ 36.6 µM)	3.36	–	99	5.16	3.13 (≈ 7.15 µM)	16 (≈ 36.6 µM)	–
Cn1cnc(=N)c2c1ncn2Cc1ccccc1	–	–	–	–	–	–	–	0	–	–	–	–
CC(C)=CCC/C(C)=C\CC/C(C)=C/C[n+]1cn(C)c2ncnc(N)c21.[Cl-]	–	–	> 32	–	32	–	–	8	–	–	–	–
CO/N=c1\[nH]cnc2c1[n+](C/C=C(\C)CC/C=C(\C)CC/C=C(\C)CCC=C(C)C)cn2C(C)C	0.886	2.05	–	–	–	1.1	–	100	2.45	1.56	–	–
Cn1cnc2c(N)[n+](Cc3ccccc3)cnc21.[Br-]	–	–	> 32	–	> 32	–	–	0	–	–	–	–
Cn1cc[n+](Cc2ccccc2)c1	–	–	–	–	–	–	–	19	–	–	–	–
